Legend:
[1] = melting temperature; fluorescence melt of hairpins on a sequencing array, two-state fit, raised by 9.35 °C to match UV melts; conditions: sodium 0.088 M
Method in brief: (§1)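 In 50 mM Na-HEPES pH 8.0 containing 25 mM NaCl, hairpins from the library on a sequenced MiSeq flow cell were imaged for Cy3 fluorescence at 2.5 °C steps up to 60 °C, with Cy3 and quencher oligos annealed. After normalisation to pre-quench Cy3 and to control constructs, two-state fits with bootstrapping gave melting temperature and folding enthalpy. Four replicates were combined by inverse-variance weighting, and fitted temperatures were shifted up by 9.35 °C to match UV melts.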

[2] = folding enthalpy; higher = less favourable; fluorescence melt of hairpins on a sequencing array, two-state fit; conditions: sodium 0.088 M
Method in brief: as §1

GGCACCGAAAGGTGTGCC ((((((....)))..)))
Tm [1]: 55.4 °C
folding enthalpy [2]: -16.3 kcal/mol

GGCACCGAAAGGTTTGCC ((((((....)))..)))
Tm [1]: 50.6 °C
folding enthalpy [2]: -22.6 kcal/mol

GGCACCGGAAACGATGCC ((((.((....)).))))
Tm [1]: 52.9 °C
folding enthalpy [2]: -43.2 kcal/mol

GGCACCGGAAACGGTACC ((.((((....)))).))
Tm [1]: 50.7 °C
folding enthalpy [2]: -22.5 kcal/mol

GGCACGCCGAAAGGCGCC (((..(((....))))))
Tm [1]: 40.3 °C
folding enthalpy [2]: -6.45 kcal/mol

GGCACGGGAAACCGTGTC (.(((((....))))).)
Tm [1]: 59.2 °C
folding enthalpy [2]: -34.6 kcal/mol

GGCACTACGAAAGTAGCC (((..(((....))))))
Tm [1]: 39.3 °C
folding enthalpy [2]: -11.9 kcal/mol

GGCACTGCGAAAGCAGCC (((..(((....))))))
Tm [1]: 35.9 °C
folding enthalpy [2]: -8.74 kcal/mol

GGCACTGGAAACAGCACC ((..(((....)))..))
Tm [1]: 23.5 °C
folding enthalpy [2]: -9.94 kcal/mol

GGCACTGGAAACAGTGTC (.(((((....))))).)
Tm [1]: 54.1 °C
folding enthalpy [2]: -37.8 kcal/mol

GGCAGAGCGAAAGCTGCC (((..(((....))))))
Tm [1]: 61.9 °C
folding enthalpy [2]: -28.6 kcal/mol

GGCAGCGAAAGCTAGGCC ((((((....)))..)))
Tm [1]: 55.3 °C
folding enthalpy [2]: -28.6 kcal/mol

GGCAGCGAAAGCTGGGCC ((((((....)))..)))
Tm [1]: 52 °C
folding enthalpy [2]: -13.1 kcal/mol

GGCAGCGAAAGCTGTGCC ((((((....)))..)))
Tm [1]: 51 °C
folding enthalpy [2]: -13.2 kcal/mol

GGCAGCGGAAACACCGCC (((.(.(....).).)))
Tm [1]: 34.9 °C
folding enthalpy [2]: -11.1 kcal/mol

GGCAGCGGAAACGCTACC ((.((((....)))).))
Tm [1]: 54 °C
folding enthalpy [2]: -22.8 kcal/mol

GGCAGGAAACTGCC (((((....)))))
Tm [1]: 65.6 °C
folding enthalpy [2]: -31.6 kcal/mol

GGCAGGCCGAAAGGCGCC (((..(((....))))))
Tm [1]: 59.6 °C
folding enthalpy [2]: -21.3 kcal/mol

GGCAGTCGAAAGACGCC (((.(((....))))))
Tm [1]: 65 °C
folding enthalpy [2]: -26.6 kcal/mol

GGCAGTTCGAAAGAAGCC (((..(((....))))))
Tm [1]: 34.5 °C
folding enthalpy [2]: -16.3 kcal/mol

GGCATACGAAAGTACGCC (((.(((....))).)))
Tm [1]: 51.8 °C
folding enthalpy [2]: -32.1 kcal/mol

GGCATAGGAAACTACGCC (((.(((....))).)))
Tm [1]: 41.1 °C
folding enthalpy [2]: -28.2 kcal/mol

GGCATATCGAAAGATGCC (((..(((....))))))
Tm [1]: 50.1 °C
folding enthalpy [2]: -29 kcal/mol

GGCATCCGAAAGGAAGCC (((.(((....))).)))
Tm [1]: 59.2 °C
folding enthalpy [2]: -42.9 kcal/mol

GGCATCGAAAGATCGCC ((((((....))).)))
Tm [1]: 50.4 °C
folding enthalpy [2]: -24.4 kcal/mol

GGCATCGAAAGATCGGCC ((((((....)))..)))
Tm [1]: 41.1 °C
folding enthalpy [2]: -23.7 kcal/mol

GGCATCGAAAGATGCGCC ((((((....)))..)))
Tm [1]: 57.3 °C
folding enthalpy [2]: -8.72 kcal/mol

GGCATCGGAAACAACGCC (((.(.(....).).)))
Tm [1]: 27.4 °C
folding enthalpy [2]: -9.26 kcal/mol

GGCATCGGAAACAATGCC (((((.(....).)))))
Tm [1]: 46.7 °C
folding enthalpy [2]: -30.4 kcal/mol

GGCATCTCGAAAGAGGCC (((..(((....))))))
Tm [1]: 51.2 °C
folding enthalpy [2]: -26.6 kcal/mol

GGCATTGCGAAAGCAGCC (((..(((....))))))
Tm [1]: 50.7 °C
folding enthalpy [2]: -16.4 kcal/mol

GGCATTGGAAACGATGTC (.(((.(....).))).)
Tm [1]: 35.1 °C
folding enthalpy [2]: -25.7 kcal/mol

GGCCAAGCGAAAGCTGCC (((..(((....))))))
Tm [1]: 54.3 °C
folding enthalpy [2]: -21.7 kcal/mol

GGCCACGAAAGTGAGCC ((((((....))).)))
Tm [1]: 65.8 °C
folding enthalpy [2]: -27.1 kcal/mol

GGCCACGAAAGTGAGGCC ((((((....)))..)))
Tm [1]: 58.3 °C
folding enthalpy [2]: -26.9 kcal/mol

GGCCACGAAAGTGCGCC ((((((....))).)))
Tm [1]: 63.6 °C
folding enthalpy [2]: -32.8 kcal/mol

GGCCACGAAAGTGCTGCC ((((((....)))..)))
Tm [1]: 48.8 °C
folding enthalpy [2]: -20.4 kcal/mol

GGCCACGGAAACATGGCC (((((.(....).)))))
Tm [1]: 53.3 °C
folding enthalpy [2]: -49.2 kcal/mol

GGCCACGGAAACGCAGCC (((..((....))..)))
Tm [1]: 39.5 °C
folding enthalpy [2]: -20.5 kcal/mol

GGCCAGAAATGGCC (((((....)))))
Tm [1]: 67.5 °C
folding enthalpy [2]: -29 kcal/mol

GGCCAGCCGAAAGGCGCC (((..(((....))))))
Tm [1]: 55.1 °C
folding enthalpy [2]: -13.4 kcal/mol

GGCCAGGGAAACCTAGCC (((.(((....))).)))
Tm [1]: 43.2 °C
folding enthalpy [2]: -28.4 kcal/mol

GGCCATCCGAAAGGAGCC (((..(((....))))))
Tm [1]: 42.8 °C
folding enthalpy [2]: -20.1 kcal/mol

GGCCATCGAAAGATTGCC (((.(((....))).)))
Tm [1]: 49.3 °C
folding enthalpy [2]: -26.3 kcal/mol

GGCCATGGAAACACAGCC (((..((....))..)))
Tm [1]: 27.6 °C
folding enthalpy [2]: -13.5 kcal/mol

GGCCATGGAAACATGACC ((.((((....)))).))
Tm [1]: 47.6 °C
folding enthalpy [2]: -29.2 kcal/mol
